pEC50, pIC50: −log10 of the molar value.

Test [1] is described as follows: Inhibition of NF-kappaB in A549 cells after 5 hrs by reporter gene assay. The format is cell-based. To be noted: Homo sapiens, A549, 5 h. The method, boiled down:
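A549 cells stably transfected with a pNF-κB-SEAP reporter were plated at 2 · 10^4/well and left to attach overnight. They were pre-incubated 5 h with compound at 100, 30, 10, 3, 1, 0.3, 0.1 and 0 µM, then stimulated with 10 ng/ml TNF-α for 22 h. Supernatant SEAP was read by chemiluminescence, viability by CellTiter-Blue, with four replicates per concentration.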

For the next test, the system named is PBMC. The test is described as follows: Antiproliferative activity against human PBMC. Format: functional, cell-based. The method, boiled down:
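Human peripheral blood mononuclear cells were stimulated with phytohemagglutinin, so the proliferation read-out reflects mainly T-cells.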

Test [2] in a line: Inhibition of chymotrypsin like activity of human 20S proteasome. The method, boiled down:
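20S proteasome (1.3 µg) was pre-incubated 10 min at room temperature in 25 mM HEPES pH 7.5, 0.5 mM EDTA, 0.033% SDS, then added to compound in DMSO and Suc-LLVY-AMC substrate (75 µM in the substrate solution). Fluorescence (ex 360/em 465 nm) was followed 20 min at 30 °C as RFU/min. Eight inhibitor concentrations were run in triplicate, and IC50 came from a four-parameter logistic fit.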

The next test deals with A549. Put plainly: Inhibition of NF-kappaB in A549 cells at 20 uM after 5 hrs by reporter gene assay. Format: cell-based. To be noted: Homo sapiens.

Take `Cc1cc2nnc(C(=O)N3CCC(c4nc(C(=O)Nc5nc6cc(C(=O)c7ccccc7)ccc6[nH]5)cs4)CC3)c(C)n2n1`: the pEC50 in test [1] was 6.05.
On the same count and under the same terms, the result for `O=C(c1csc(C2CCN(S(=O)(=O)c3cccs3)CC2)n1)N1CCN(c2cccc(C(F)(F)F)c2)CC1` reads 4.70.
Take `COC(=O)c1nc2nccc(N3CCC(c4nc(C(=O)Nc5nc6cc(C(=O)c7ccccc7)ccc6[nH]5)cs4)CC3)n2n1`: in test [1], the pEC50 is 6.30. The same molecule had a pIC50 in the test with PBMC of 5.60.
With `COc1cc2ncnc(N3CCC(c4nc(C(=O)Nc5nc6cc(C(=O)c7ccccc7)ccc6[nH]5)cs4)CC3)c2cc1OC`, in test [1], the negative logarithm of the EC50 (pEC50) is 6.52.
On the same count and under the same terms, the result for `COc1nc(OC)nc(N2CCC(c3nc(C(=O)Nc4nc5cc(C(=O)c6ccccc6)ccc5[nH]4)cs3)CC2)n1` reads 6.10; that for `Cc1cc2nccc(N3CCC(c4nc(C(=O)Nc5nc6cc(C(=O)c7ccccc7)ccc6[nH]5)cs4)CC3)n2n1`, 7.00.
The same measure, in the same setting: the result for `Cc1cc2nc(NC(=O)c3csc(C4CCN(c5ncnc6ccsc56)CC4)n3)[nH]c2cc1C` reads 6.52; that for `O=C(c1ccccc1)c1ccc2[nH]c(NC(=O)c3csc(C4CCN(c5cc(C(F)(F)F)ncn5)CC4)n3)nc2c1`, 6.30; that for `O=C(c1csc(C2CCN(S(=O)(=O)c3ccc(F)cc3Cl)CC2)n1)N1CCN(c2cccc(C(F)(F)F)c2)CC1`, 4.70.
In test [2], `COc1cc(N2CCC(c3nc(C(=O)Nc4nc5cc(C(=O)c6ccccc6)ccc5[nH]4)cs3)CC2)nc(OC)n1` showed a negative-log IC50 (pIC50) of less than 5.52. This molecule also showed a pEC50 in test [1] of 6.52.
`O=C(Nc1cccc(F)c1)N1CCC(c2nc(C(=O)N3CCN(c4cccc(C(F)(F)F)c4)CC3)cs2)CC1` showed a pEC50 in test [1] of 5.47.
The same measure, in the same setting: in the case of `Cc1cc2nnc(C(=O)N3CCC(c4nc(C(=O)N5CCN(c6cccc(C(F)(F)F)c6)CC5)cs4)CC3)c(C)n2n1` it was less than 4.70.
The same measure, in the same setting: the result for `COc1cc(N2CCC(c3nc(C(=O)N4CCN(c5cccc(C(F)(F)F)c5)CC4)cs3)CC2)nc(OC)n1` reads 5.30; that for `O=C(c1ccsc1)c1ccc2[nH]c(NC(=O)c3csc(C4CCN(c5ncnc6ccsc56)CC4)n3)nc2c1`, 6.30.
Consider `O=C(c1csc(C2CCN(c3ccc(C(F)(F)F)cc3)CC2)n1)N1CCN(c2cccc(C(F)(F)F)c2)CC1`, for which, in test [2], the pIC50 was 6.32. Further, the pEC50 in test [1] is 4.70.
`O=C(c1ccccc1)c1ccc2[nH]c(NC(=O)c3csc(C4CCN(C(=O)c5ccccc5OC(F)(F)F)CC4)n3)nc2c1` had a pEC50 in test [1] of 6.10.
For `O=C(c1ccccc1)c1ccc2[nH]c(NC(=O)c3csc(C4CCN(c5ccnc6ncnn56)CC4)n3)nc2c1`, the negative-log EC50 (pEC50) in test [1] is 7.00. The molecule further had a pIC50 in the test with PBMC of 5.44.
Consider `O=C(c1ccccc1)c1ccc2[nH]c(NC(=O)c3csc(C4CCN(c5ccncc5[N+](=O)[O-])CC4)n3)nc2c1`, for which the pEC50 in test [1] was 6.52.
Still for that read-out and setting: the result for `COc1cccc(NC(=O)N2CCC(c3nc(C(=O)N4CCN(c5cccc(C(F)(F)F)c5)CC4)cs3)CC2)c1` reads 5.14.
Consider `COc1nc(OC)nc(N2CCC(c3nc(C(=O)N4CCN(c5cccc(C(F)(F)F)c5)CC4)cs3)CC2)n1`, for which, in test [1], the pEC50 was 5.33. Moreover, in the test on PBMC, the pIC50 is 4.82.
`Cc1cc2nc(NC(=O)c3csc(C4CCN(C(=O)c5ccccc5OC(F)(F)F)CC4)n3)[nH]c2cc1C` had a pEC50 in test [1] of 5.52.
The same measure, in the same setting: the result for `COc1nc(OC)nc(N2CCC(c3nc(C(=O)Nc4nc5cc(C(=O)c6ccsc6)ccc5[nH]4)cs3)CC2)n1` reads 6.40.
With `Cc1cc2nnc(C(=O)N3CCC(c4nc(C(=O)NC5CCN(Cc6ccccc6)C5)cs4)CC3)c(C)n2n1` (stereo not given), the results for the pIC50 (in test [2]; in the test with PBMC) were 6.24 and 4.43, respectively. In addition, the inhibition in the test with A549 was 30%.
In test [1], `O=C(c1ccccc1)c1ccc2[nH]c(NC(=O)c3csc(C4CCN(c5ncnc6nc[nH]c56)CC4)n3)nc2c1` gave a pEC50 of 6.52.
Still for that read-out and setting: the result for `N#Cc1ccc(CN2CCC(c3nc(C(=O)Nc4nc5cc(C(=O)c6ccccc6)ccc5[nH]4)cs3)CC2)cc1` reads 6.52; that for `N#Cc1ccc(CN2CCC(c3nc(C(=O)N4CCN(c5cccc(C(F)(F)F)c5)CC4)cs3)CC2)cc1`, 5.07.
As for `O=C(c1ccccc1)c1ccc2[nH]c(NC(=O)c3csc(C4CCN(c5ncnc6ccsc56)CC4)n3)nc2c1`, in test [1], the pEC50 is 6.70. Moreover, the pIC50 in the test with PBMC was 5.66.
